Measured values published in article PMC10698511 (RSC Advances, 2023).

Experiments:
HeLa cells [1] = experiment: Antiproliferative activity against HeLa cells; format: cell-based; conditions: Homo sapiens, 48 h, read-out: HeLa IC50
Method in brief: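 HeLa cells from ATCC in RPMI-1640 with 10% FBS and 1% penicillin-streptomycin at 37 °C, 5% CO2. Seeded at 10000 cells/well one day before treatment. Test compound added from DMSO solution and incubated for 48 h, then CCK-8 reagent added and absorbance read at 450 nm. IC50 is the mean of three independent determinations from triplicate samples.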

[2] = Plasma protein binding, human; format: in vitro ADME
HeLa cells [3] = experiment: Cell cycle assay in HeLa cells; format: cell-based; conditions: 48 h treatment
Method in brief: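 HeLa cells (1 × 10^6) grown in 6-well plates and treated with test compound at several concentrations for 48 h. Cells harvested, fixed in 70% ethanol, held at −20 °C for 12 h, then stained with Muse cell cycle reagent for 30 min at room temperature in the dark. Phase distribution read on a Muse cell analyzer. G2/M percentages compared by one-way ANOVA.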

tubulin = experiment: Tubulin polymerization assay; format: biochemical; conditions: 0 to 8 μM, 1 h at 37 °C, absorbance 340 nm
Method in brief: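 Commercial tubulin polymerization kit used per the manufacturer's protocol. Test compound mixed with tubulin in the supplied general tubulin buffer. Polymerization followed by absorbance at 340 nm for 1 h at 37 °C. Curves compared by two-way ANOVA.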

[4] = Plasma protein binding, mouse; format: in vitro ADME
[5] = Microsomal stability in mouse liver microsomes; format: in vitro ADME; conditions: percentage remaining after 30 min, NADPH
[6] = Microsomal stability in human liver microsomes; format: in vitro ADME; conditions: percentage remaining after 30 min, NADPH

Structure (SMILES)	IC50 (HeLa cells [1]) [nM]	fraction unbound [2]	cell cycle effect (HeLa cells [3])	effect on tubulin polymerization (tubulin)	fraction unbound [4]	Microsomal stability (%) Mouse [5] [%]	Microsomal stability (%) Human [6] [%]
O=C(Cn1ccc(-c2ccc(OCCN3CCOCC3)cc2)cc1=O)NCc1ccc(F)cc1 [Compound 57]	340 ± 110						
O=C(Cc1ccc(-c2ccc(OCCN3CCOCC3)cc2)cn1)NCc1ccccc1 [Compound 8, Tirbanibulin, reference compound]	44 ± 11	0.187	G2/M phase arrest	microtubule destabilizers	0.152		
Cc1ccc(CNC(=O)Cn2ccc(-c3ccc(OCCN4CCOCC4)cc3)cc2=O)cc1 [Compound 56]	250 ± 60	0.171			0.04	50.6 ± 1.2	20.2 ± 2.3
